Experimental data as given in ChEMBL document CHEMBL4477194, “Royal Jelly Constituents Increase the Expression of Extracellular Superoxide Dismutase through Histone Acetylation in Monocytic THP-1 Cells” (J Nat Prod, 2016).
Activity calls are given as the source filed them.

Key:
[1] = tested on: THP-1; test: Effect on HDAC8 mRNA expression in human THP1 cells at 1 mM after 24 hrs by RT-PCR method; format: functional, cell-based
How it was run: (§1)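 THP-1 cells in RPMI 1640 with 10% heat-inactivated FCS, 37 °C, 5% CO2. Seeded 2.0 × 10^6 cells per 3.5 cm dish and treated 24 h, at 1 mM for the 1 mM lines and 100 μM for the 100 μM lines. RNA extracted in TRIzol, then real-time RT-PCR normalized to 18S rRNA. Means ± SD of three independent experiments; ANOVA with Bonferroni post hoc.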

[2] = biological target: Histone deacetylase 1 (Homo sapiens) (UniProt Q13547); test: Upregulation of HDAC1 inhibition-mediated histone H3 acetylation-induced extracellular SOD expression in human THP1 cells at 1 mM after 12 hrs by chromatin immunoprecipitation method; format: cell-based
How it was run: (§2)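 THP-1 cells (5 × 10^6) treated 12 h, at 1 mM or 100 μM per line. Cross-linked with formaldehyde 5 min at room temperature and chromatin sonicated to 150–800 bp. Immunoprecipitated overnight on protein G beads and washed in RIPA I/II and TE. Eluted with RNase A and proteinase K. EC-SOD promoter binding expressed as % of input.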

[3] = tested on: THP-1; test: Effect on HDAC9 mRNA expression in human THP1 cells at 1 mM after 24 hrs by RT-PCR method; format: functional, cell-based; how it was run: as §1
[4] = tested on: THP-1; test: Effect on HDAC1 mRNA expression in human THP1 cells at 1 mM after 24 hrs by RT-PCR method; format: functional, cell-based; how it was run: as §1
[5] = tested on: THP-1; test: Effect on HDAC2 mRNA expression in human THP1 cells at 1 mM after 24 hrs by RT-PCR method; format: functional, cell-based; how it was run: as §1
[6] = biological target: Histone deacetylase 1 (Homo sapiens) (UniProt Q13547); test: Inhibition of HDAC1 in human THP1 cells assessed as increase in histone H4 acetylation level at 1 mM after 12 hrs by Western blot analysis relative to control; format: cell-based
How it was run: (§3)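 After 12 h treatment, THP-1 whole-cell extracts (20 μg protein) were run on 12% SDS-PAGE and transferred to PVDF. Membranes were blocked with 1% BSA in PBS and probed with anti-acetyl histone H3 or H4 primary antibodies (1:1000), then a biotin-conjugated secondary antibody (1:1000). Histone loading was checked by Coomassie staining.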

[7] = tested on: THP-1; test: Effect on HDAC6 mRNA expression in human THP1 cells at 1 mM after 24 hrs by RT-PCR method; format: functional, cell-based; how it was run: as §1
[8] = species: Homo sapiens; test: Upregulation of HDAC1 inhibition/ERK signalling activation-mediated extracellular SOD protein expression in human THP1 cells at 1 mM after 24 hrs by ELISA; format: cell-based
How it was run: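 EC-SOD protein content was measured by ELISA in THP-1 cells after 24 h treatment, with cells collected in PBS. Cells were cultured in RPMI 1640 with 10% heat-inactivated FCS at 37 °C and 5% CO2. Values are mean ± SD of three independent experiments, compared against untreated cells.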

[9] = tested on: THP-1; test: Effect on HDAC4 mRNA expression in human THP1 cells at 1 mM after 24 hrs by RT-PCR method; format: functional, cell-based; how it was run: as §1
[10] = species: Homo sapiens; test: Upregulation of HDAC1 inhibition/ERK signalling activation-mediated extracellular SOD mRNA expression in human THP1 cells at 1 mM after 24 hrs by RT-PCR method; format: cell-based
How it was run: (§4)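 THP-1 cells (RPMI 1640, 10% heat-inactivated FCS, 37 °C, 5% CO2) were seeded at 2.0 × 10^6 cells/dish and treated for 24 h. Cells were washed with cold PBS and lysed in TRIzol, then analysed by real-time RT-PCR normalized to 18S rRNA. Values are mean ± SD of three independent experiments, with ANOVA and Bonferroni tests.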

[11] = biological target: Histone deacetylase 1 (Homo sapiens) (UniProt Q13547); test: Inhibition of HDAC1 in human THP1 cells assessed as increase in histone H3 acetylation level at 1 mM after 12 hrs by Western blot analysis relative to control; format: cell-based; how it was run: as §3
[12] = tested on: THP-1; test: Upregulation of Mn SOD mRNA expression in human THP1 cells at 1 mM after 24 hrs by RT-PCR method; format: functional, cell-based; how it was run: as §4
[13] = tested on: THP-1; test: Effect on Cu/Zn SOD mRNA expression in human THP1 cells at 1 mM after 24 hrs by RT-PCR method; format: functional, cell-based; how it was run: as §4
[14] = tested on: THP-1; test: Effect on HDAC7 mRNA expression in human THP1 cells at 1 mM after 24 hrs by RT-PCR method; format: functional, cell-based; how it was run: as §1
[15] = tested on: THP-1; test: Effect on HDAC10 mRNA expression in human THP1 cells at 1 mM after 24 hrs by RT-PCR method; format: functional, cell-based; how it was run: as §1
[16] = biological target: Histone deacetylase (Homo sapiens) (UniProt Q13547+O15379+Q9UBN7+Q92769+Q9UQL6+Q8WUI4+Q9BY41+Q96DB2+P56524+Q9UKV0+Q969S8); test: Inhibition of HDAC activity in human THP1 cells at 1 mM preincubated for 1 hr followed by substrate addition measured after 2 hrs by fluorescence assay relative to control; format: cell-based
How it was run: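 This is a cell-based HDAC assay. THP-1 cells at 5.0 × 10^4 cells/well were treated for 1 h, then HDAC substrate was added for 2 h at 37 °C. Lysis/developer solution followed for 15 min at 37 °C. Fluorescence was read at ex 365 nm / em 410–460 nm and compared with untreated cells; mean ± SD, n = 3 independent experiments.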

[17] = biological target: Histone deacetylase 1 (Homo sapiens) (UniProt Q13547); test: Inhibition of recombinant HDAC1 catalytic domain (unknown origin) using HDAC substrate at 1 mM preincubated for 1 hr followed by substrate addition measured after 30 mins by fluorescence assay relative to control
How it was run: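 Recombinant HDAC1 was mixed with compound in assay buffer, and the reaction was started with HDAC substrate for 30 min at 37 °C in the dark. Developer was then added for 15 min at room temperature. Fluorescence was read at ex 365 nm / em 410–460 nm and compared with untreated control; mean ± SD of three independent experiments.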

[18] = tested on: THP-1; test: Effect on HDAC5 mRNA expression in human THP1 cells at 1 mM after 24 hrs by RT-PCR method; format: functional, cell-based; how it was run: as §1
[19] = biological target: Histone deacetylase 1 (Homo sapiens) (UniProt Q13547); test: Upregulation of HDAC1 inhibition-mediated histone H4 acetylation-induced extracellular SOD expression in human THP1 cells at 1 mM after 12 hrs by chromatin immunoprecipitation method; format: cell-based; how it was run: as §2
[20] = tested on: THP-1; test: Effect on HDAC3 mRNA expression in human THP1 cells at 1 mM after 24 hrs by RT-PCR method; format: functional, cell-based; how it was run: as §1

Sequence of Histone deacetylase 1 (Homo sapiens) (Q13547 whole entry, the tested form may be a part): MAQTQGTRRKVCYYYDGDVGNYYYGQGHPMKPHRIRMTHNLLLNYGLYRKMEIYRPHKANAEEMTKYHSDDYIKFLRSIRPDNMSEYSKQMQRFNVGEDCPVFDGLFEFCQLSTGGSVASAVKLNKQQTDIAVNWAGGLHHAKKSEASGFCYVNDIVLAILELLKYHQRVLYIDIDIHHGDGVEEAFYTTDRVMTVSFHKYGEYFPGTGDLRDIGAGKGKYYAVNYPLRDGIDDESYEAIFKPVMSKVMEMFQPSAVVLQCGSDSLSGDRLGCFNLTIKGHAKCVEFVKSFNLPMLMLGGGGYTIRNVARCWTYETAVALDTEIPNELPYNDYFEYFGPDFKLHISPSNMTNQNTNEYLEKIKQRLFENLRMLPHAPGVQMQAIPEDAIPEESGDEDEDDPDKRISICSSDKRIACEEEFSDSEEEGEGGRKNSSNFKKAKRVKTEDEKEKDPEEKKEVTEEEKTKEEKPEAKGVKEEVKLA

O=C(O)CCCCCCCCCO
inactive: Activity [1] | Activity [2] | Activity [3] | Activity [4] | Activity [5] | Activity [7] | Activity [9] | Activity [12] | Activity [13] | Activity [14] | Activity [15] | Activity [18] | Activity [20]
50%: inhibition [17]
20%: inhibition [16]
2.45: fold change (FC) [6]
active: Activity [8] | Activity [10] | Activity [19]
1.33: fold change (FC) [11]
